The list is not random: actives were taken first. Their share in the collection is about 1.8%.
C2C12 statin: suppressors of simvastatin-induced myotoxicity in C2C12 myotubes. ATP luminescence, 48 h; scaled: DMSO 0, geranylgeraniol control 100. rescue of ATP level, % at 7.49 µM. 330,000 tested, 0.78% active;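 active means mean ATP rescue above about 67%, or every replicate alone reaching that limit, limit read from the data, passing the limit was not always enough; inconclusive means no clear call, values can overlap the other calls; inactive means mean under the limit and some replicate under it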;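 further: myotubes were challenged with 10 µM simvastatin during compound exposure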
Cneo AK release: causes C. neoformans cell lysis. adenylate kinase release luminescence, 4 h; normalised: neutral wells 0, clomiphene wells 100. lysis activity, % at 15 µM. 360,000 tested, 0.2% active;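 active means mean lysis activity across replicates of at least 80%, whatever share of replicates individually reach that level; inactive means mean lysis activity below 80%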
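Material – Cryptococcus neoformans yeast cells · Quantity – 5 × 10^6 yeast cells/mL · Buffer or medium – YPD medium · Compound – single dose · Timing – 4 h static compound exposure, 37 °C, read 1 h post-reagent · Signal – adenylate kinase release luminescence · Read-out basis – lysis from increased AK signal · Benchmarks – Clomiphene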
Mot1-301 SUMO: blocks SUMOylation pathway, rescuing yeast Mot1-301 growth | S. cerevisiae Mot1-301 growth rescue, ATP luminescence, 38.5C; percent above DMSO median, 100 means doubled | growth rescue, % at 18.8 µM | 320,000 tested, 1% active | AID 2716;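 active means every valid replicate shows activation above 250% relative to neutral control wells; inactive means the rest, any valid replicate at or below 250%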
Efflux pump mplx: inhibitors of Candida antifungal efflux pumps expressed in yeast. S. cerevisiae Candida pump triplex, Nile Red efflux. inhibition, % at 10 µM. 330,000 tested, 0.44% active. AID 485275;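 active means plate passing quality check with inhibition over a set limit, or well fluorescence over plate mean plus 4 SD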;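 further: Nile Red retained in pooled yeast measured as flow cytometry median fluorescence; higher means more Nile Red kept so more efflux inhibition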
Cmpd fluor yeast: compound fluorescence in yeast efflux pump counter-screen. S. cerevisiae AD/pABC3, flow cytometry. shares compounds with Efflux pump mplx. fluorescence ratio to DMSO, % at 10 µM. AID 588517. 1,700 tested, 4% active;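 active means fluorescence ratio to DMSO above its plate's cutoff, the plate mean ratio plus 5 SD, cut at about 210% in these data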;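 further: unstained yeast with no Nile Red so the signal is compound autofluorescence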
Mdr1 pump inh: inhibitors of Candida albicans Mdr1 efflux pump. S. cerevisiae AD/CaMDR1, Nile Red efflux, flow cytometry. inhibition, % at 10 µM. 1,700 tested, 1% active. shares compounds with Efflux pump mplx. AID 588518; in the data active means inhibition above about 26%;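 further: higher means more Nile Red retained so more efflux inhibition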
Cdr2 pump inh: inhibitors of Candida albicans Cdr2 efflux pump; Nile Red retention ratio vs DMSO, % at 10 µM; AID 588520; shares compounds with Efflux pump mplx; S. cerevisiae AD/CaCDR2, Nile Red retention, flow cytometry; 1,700 tested, 4% active; in the data active means Nile Red retention ratio vs DMSO above about 190%;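 further: higher ratio means more blocking of Cdr2 efflux of the dye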
CaCdr1 efflux inh: Candida Cdr1 efflux pump inhibition; shares compounds with Efflux pump mplx; 1,700 tested, 1% active; S. cerevisiae AD/CaCDR1, Nile Red efflux, flow cytometry; inhibition, % at 10 µM; AID 588522;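 active means inhibition above the screen-wide mean plus twice its standard deviation, cut at about 32% in these data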
A number is an active result; 0 = inactive; ? = inconclusive; - = not tested or not shown; + = active, no number.

SMILES | C2C12 statin | Cneo AK release | Mot1-301 SUMO | Efflux pump mplx | Cmpd fluor yeast | Mdr1 pump inh | Cdr2 pump inh | CaCdr1 efflux inh
CNC(=S)Nc1ccc(C)cc1 | - | - | 0 | 11.1 | 0 | 0 | 0 | 0
CCCCc1ccc(-c2csc(/C(C#N)=C\c3ccco3)n2)cc1 | - | - | 0 | 0.6 | 0 | 0 | 0 | 0
COc1ccc(NC(=O)C2OC3OC(C)(C)OC3C3OC(C)(C)OC23)cc1 (centres undefined) | - | 0 | 0 | 1.5 | 0 | 0 | 0 | 0
CC1CCc2c(sc3nc(C(C)(C)C)nc(N4CCN(C(=O)CCl)CC4)c23)C1 (centres undefined) | 0 | 0 | 0 | 0.6 | 0 | 0 | 0 | 0
CC(=O)NC[C@@H]1[C@@H](c2ccc(C3=CCCC3)cc2)[C@H](CO)N1C(=O)NC(C)C | 0 | 0 | - | - | - | - | - | -
COc1cc(OC)cc(-c2sc3ccc(OC)cc3c2-c2ccc(OCCN3CCCCC3)cc2)c1 | 0 | 0 | - | + | 0 | 69.8 | - | 103.5
O=C(CN1CCN(Cc2ccccc2Cl)CC1)N=Nc1c(O)[nH]c2ccccc12 | - | 0 | 0 | 12.7 | 0 | 0 | 0 | 0
Oc1cccc(/C=N/N2CCN(C3c4ccccc4-c4ccccc43)CC2)c1 | - | 0 | 0 | 0 | - | - | - | -
O=C(NC(=S)Nc1ccc2[nH]c(=O)[nH]c2c1)c1ccccc1Cl | 0 | 0 | 0 | 6.2 | 0 | 0 | 0 | 0
CCOc1ccc(OCCCC(=O)N(CC)CC(=O)Nc2c(F)cccc2F)cc1 | 0 | 0 | 0 | 0 | - | - | - | -
CCN1CCN(c2cc(SC(C)C)nc(-c3ccc(OC)cc3)n2)CC1 | 0 | 0 | - | - | 0 | 0 | 0 | 0
CCc1ccc(-n2c(=O)c3ccccc3n(CC(=O)NCc3ccco3)c2=O)cc1 | - | 0 | 0 | 0.8 | 0 | 0 | 0 | 0
CC(=O)c1cccc(NS(=O)(=O)c2cc(-c3cnc(C4CC4)o3)ccc2C)c1 | 0 | 0 | 0 | 0 | - | - | - | -
Cc1onc(-c2ccccc2)c1C(=O)N1CCN(CCc2ccccc2)CC1 | 0 | 0 | 0 | 0 | - | - | - | -
Cc1c(OC(C)C(=O)NCc2ccccn2)ccc2c3c(c(=O)oc12)CCCC3 (centres undefined) | 0 | 0 | 0 | 1.8 | 0 | 0 | 0 | 0
Cc1ccc2nc3ccc(N4CCCC4)nn3c(=O)c2c1 | 0 | 0 | 0 | 0 | - | - | - | -
Cc1cccc(C(=O)Nc2nnc(SCC(=O)Nc3ccc4c(c3)oc3ccccc34)s2)c1 | - | - | 0 | 4.2 | 0 | 0 | 0 | 0
CN(C)c1ccc(/C=C/C(=O)c2c(O)c3ccccc3oc2=O)cc1 | 0 | 0 | 0 | 1.4 | 0 | 0 | 222.7 | 0
Cc1ccc(C2NC(=S)N3C(c4ccc(C)cc4)NC(=S)N23)cc1 (centres undefined) | 0 | 0 | - | - | - | - | - | -
NC(=O)c1nc(-c2ccco2)nc2c1[nH]c(=O)n2-c1ccc(Cl)c(Cl)c1 | 0 | 0 | 0 | 1.2 | 0 | 0 | 0 | 0
COc1ccc(C(C)n2c(C)c3c(C)nnc(C)c3c2C)cc1 (centres undefined) | 0 | 0 | 0 | 6.7 | 0 | 0 | 0 | 0
CCN1CCN(CC(=O)Nc2cc(C(F)(F)F)ccc2OCCOC)CC1 | 0 | - | 0 | 1.3 | 0 | 0 | 0 | 0
Cc1ccc(-n2c(SCC(=O)Nc3ccc(N4CCOCC4)cc3)nc3ccccc3c2=O)cc1 | - | - | 0 | 9.6 | 0 | 0 | 0 | 0
O=C(O)/C=C/c1ccc(O)cc1 | 0 | 0 | 0 | 0 | - | - | - | -
COc1ccccc1C(=O)N1CCN(S(=O)(=O)Cc2ccccc2)CC1 | 0 | 0 | 0 | 0 | - | - | - | -
SMILES | C2C12 statin | Cneo AK release | Mot1-301 SUMO | Efflux pump mplx | Cmpd fluor yeast | Mdr1 pump inh | Cdr2 pump inh | CaCdr1 efflux inh
Cc1n[nH]c(C)c1S(=O)(=O)Nc1ccc2c(c1)OCCO2 | 0 | 0 | 0 | 0 | - | - | - | -
Cc1ccc(CSC2=Nc3ccccc3C3=NC(CC(=O)NCc4ccco4)C(=O)N23)cc1 (centres undefined) | 0 | 0 | 0 | 0.6 | 0 | 0 | 0 | 0
CC(C)c1ccccc1NC(=S)N(C)C | - | 0 | 0 | 0 | - | - | - | -
C[C@]12c3[nH]c4ccccc4c3CCN1C(=O)C(CC(=O)NCCN1CCOCC1)C[C@@H]2C(=O)N1CCCCC1 (some centres undefined) | 0 | 0 | 0 | 0 | - | - | - | -
CCOc1ccc(NC(=O)CSc2ncn[nH]2)c([N+](=O)[O-])c1 | - | - | 0 | 18.0 | 0 | 0 | 0 | 0
Cc1cc(C)c(NC(=O)CSc2nnc(-c3ccccn3)n2N)c(Cl)c1 | - | 0 | 0 | 0 | - | - | - | -
COc1ccc(C)cc1NC(=O)C1CC(=O)OC12CCCCC2 (centres undefined) | 0 | 0 | 0 | 1.3 | 0 | 0 | 0 | 0
COc1ccc(CNC(=O)C2(CC(=O)NC(C)(C)C)CCCC2)cc1 | 0 | 0 | 0 | 0 | - | - | - | -
NC(=S)NNC(=O)[C@@H]1CCCC[C@@H]1C(=O)O | 0 | 0 | 0 | 15 | 0 | 0 | 0 | 0
Cc1cc(C(=O)NC2CC(C)(C)Cc3c2cnn3-c2cccc(F)c2)n(C)n1 (centres undefined) | - | 0 | 0 | 0 | 0 | 0 | 0 | 0
COC(=O)c1ccc(N)c(N=CC2=C(O)CC(C)(C)CC2=O)c1 | 0 | 0 | 0 | 1.7 | 0 | 0 | 0 | 0
CCCCOc1cccc(C(=O)O)c1 | 0 | 0 | 0 | 0 | - | - | - | -
C[C@@H]1CCCCO[C@@H](CN(C)Cc2ccc(C(F)(F)F)cc2)[C@H](C)CN([C@H](C)CO)C(=O)c2cc(NC(=O)c3ccncc3)ccc2O1 | 0 | 0 | - | - | - | - | - | -
COc1ccc(CCNC(=O)C2CCN(S(=O)(=O)c3cccs3)CC2)cc1OC | - | - | 0 | 0 | - | - | - | -
Cc1ccccc1CSc1nc2c(c(=O)[nH]1)CCC2 | 0 | 0 | 0 | 5.9 | 0 | 0 | 0 | 0
CCc1nc(SCC(=O)c2ccc(C)c(C)c2)n[nH]1 | 0 | 0 | 0 | 0 | - | - | - | -
CC(=O)c1cc(-c2ccccc2)n(CC(=O)Nc2cccc(C)c2C)c1C | - | - | 0 | 0 | - | - | - | -
C/C(=N\Nc1ncnc2sc(C)c(C)c12)c1ccccn1 | 0 | 0 | 0 | 30.1 | 0 | 0 | 0 | 0
COc1ccccc1NC(=O)C(=O)NCCC1CCCCN1S(=O)(=O)c1cccs1 (centres undefined) | 0 | 0 | 0 | 0 | - | - | - | -
Fc1ccccc1CN1CCCC(NC2CCC2)C1 (centres undefined) | 0 | 0 | 0 | 0 | - | - | - | -

Screening results as filed in PubChem.
